{
  "source": "ChEMBL document CHEMBL4673269",
  "about": "“Discovery of S64315, a Potent and Selective Mcl-1 Inhibitor” (J Med Chem, 2020)",
  "key": {"NOMO-1": {"test_system": "NOMO-1", "assay": "Antiproliferative activity against human NOMO1 assessed as reduction in cell viability incubated for 3 days by Cell Titer Blue assay", "assay_type": "functional, cell-based", "details": "time 3.0 day"}, "HL-60": {"test_system": "HL-60", "assay": "Antiproliferative activity against human HL60 assessed as reduction in cell viability incubated for 3 days by Cell Titer Blue assay", "assay_type": "functional, cell-based", "details": "time 3.0 day"}, "[1]": {"biological_target": "Induced myeloid leukemia cell differentiation protein Mcl-1 (Homo sapiens) (UniProt Q07820)", "sequence (Q07820 whole entry, the tested form may be a part)": "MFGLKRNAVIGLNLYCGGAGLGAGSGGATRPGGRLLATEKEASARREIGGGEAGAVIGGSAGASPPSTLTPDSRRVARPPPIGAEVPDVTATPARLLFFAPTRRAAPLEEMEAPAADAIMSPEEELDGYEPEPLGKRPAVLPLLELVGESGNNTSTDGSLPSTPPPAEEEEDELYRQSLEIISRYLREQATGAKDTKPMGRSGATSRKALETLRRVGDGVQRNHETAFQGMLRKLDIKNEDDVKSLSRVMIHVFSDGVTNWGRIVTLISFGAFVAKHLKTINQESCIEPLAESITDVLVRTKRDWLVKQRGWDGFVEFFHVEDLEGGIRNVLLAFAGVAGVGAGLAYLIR", "assay": "Displacement of Bax BH3 domain from FLAG-tagged Mcl-1 (unknown origin) expressed in human Hela cells at 30 to 300 nM incubated for 2 hrs by immunoprecipitation assay", "assay_type": "cell-based", "details": "dose 30-300 nM", "how_it_was_run": "(§1)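 HeLa cells in DMEM with 10% FCS were transiently transfected with Flag-tagged Mcl-1, Bcl-xL or Bcl-2 vectors. 24 h later they were treated for 2 h and lysed (Hepes pH 7.5, 150 mM KCl, MgCl₂, EDTA, 0.4% Triton X100). Cleared lysates were immunoprecipitated with anti-Flag M2 beads. Inputs and IPs were immunoblotted for endogenous Bax, Bak and Flag.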"}, "[2]": {"assay": "Plasma protein binding in mouse assessed as unbound fraction", "assay_type": "ADME, cell-free"}, "[3]": {"biological_target": "Bcl-2-like protein 1 (Homo sapiens) (UniProt Q07817)", "sequence (Q07817 whole entry, the tested form may be a part)": "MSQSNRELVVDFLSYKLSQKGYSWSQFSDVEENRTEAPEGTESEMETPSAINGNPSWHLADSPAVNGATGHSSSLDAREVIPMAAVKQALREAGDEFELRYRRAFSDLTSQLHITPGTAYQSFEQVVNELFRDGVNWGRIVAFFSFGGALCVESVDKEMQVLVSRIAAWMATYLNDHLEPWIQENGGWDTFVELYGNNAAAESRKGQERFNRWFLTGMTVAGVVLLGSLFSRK", "assay": "Displacement of Bax BH3 domain from FLAG-tagged Bcl-xl (unknown origin) expressed in human Hela cells at 30 to 300 nM incubated for 2 hrs by immunoprecipitation assay", "assay_type": "cell-based", "details": "dose 30-300 nM", "how_it_was_run": "as §1"}, "AMO1 [4]": {"test_system": "AMO1", "assay": "Antitumor activity against human AMO1 xenografted in CB-17 SCID mouse assessed as maximum tumor growth inhibition at 12.5 mg/kg, iv administered for 5 consecutive days measured post-last dose", "assay_type": "functional", "parameters": "scale not given: the % may be the effect or the level left", "details": "time 5 day", "how_it_was_run": "(§2)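 Female CB-17 SCID mice, 6−7 weeks old. 5 × 10⁶ AMO-1 cells in growth medium/Matrigel 50:50 injected subcutaneously in the right flank. Randomised at about 200 mm³, n = 8 to 10 per group. Dosed iv in 20% HPbCD–25 mM HCl, daily for 5 days or weekly for 4 weeks. Calipers 2−3 times weekly; volume = length × width²/2. TGI computed from median change in volume versus control; delay judged at median volume 500 mm³.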"}, "MV4-11": {"test_system": "MV4-11", "assay": "Antiproliferative activity against human MV411 assessed as reduction in cell viability incubated for 3 days by Cell Titer Blue assay", "assay_type": "functional, cell-based", "details": "time 3.0 day"}, "Daudi": {"test_system": "Daudi", "assay": "Antiproliferative activity against human Daudi assessed as reduction in cell viability incubated for 3 days by Cell Titer Blue assay", "assay_type": "functional, cell-based", "details": "time 3.0 day"}, "AMO1 [5]": {"test_system": "AMO1", "assay": "Antitumor activity against human AMO1 xenografted in CB-17 SCID mouse assessed as tumor growth inhibition administered intravenously for 5 consecutive days measured post-last dose", "assay_type": "functional", "details": "time 5.0 day", "how_it_was_run": "as §2"}, "[6]": {"biological_target": "Apoptosis regulator Bcl-2 (Homo sapiens) (UniProt P10415)", "sequence (P10415 whole entry, the tested form may be a part)": "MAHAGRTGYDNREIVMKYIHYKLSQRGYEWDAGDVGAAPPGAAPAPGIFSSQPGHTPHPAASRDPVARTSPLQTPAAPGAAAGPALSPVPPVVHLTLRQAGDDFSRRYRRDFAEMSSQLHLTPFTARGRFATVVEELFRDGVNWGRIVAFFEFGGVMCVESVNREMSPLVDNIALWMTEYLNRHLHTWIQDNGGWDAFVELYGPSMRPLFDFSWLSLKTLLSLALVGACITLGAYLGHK", "assay": "Displacement of Bax BH3 domain from FLAG-tagged Bcl-2 (unknown origin) expressed in human Hela cells at 30 to 300 nM incubated for 2 hrs by immunoprecipitation assay", "assay_type": "cell-based", "details": "dose 30-300 nM", "how_it_was_run": "as §1"}, "AMO1 [7]": {"test_system": "AMO1", "assay": "Antitumor activity against human AMO1 xenografted in CB-17 SCID mouse assessed as tumor growth inhibition at 12.5 mg/kg, iv administered daily measured on day 10", "assay_type": "functional", "details": "240 h, read-out: TGI", "how_it_was_run": "as §2"}, "[8]": {"assay": "Plasma protein binding in human assessed as unbound fraction", "assay_type": "ADME, cell-free"}, "MINO": {"test_system": "MINO", "assay": "Antiproliferative activity against human Mino assessed as reduction in cell viability incubated for 3 days by Cell Titer Blue assay", "assay_type": "functional", "details": "time 3.0 day"}, "Raji": {"test_system": "Raji", "assay": "Antiproliferative activity against human Raji assessed as reduction in cell viability incubated for 3 days by Cell Titer Blue assay", "assay_type": "functional, cell-based", "details": "time 3.0 day"}, "Cytochrome P450 3A4": {"biological_target": "Cytochrome P450 3A4 (Homo sapiens, UniProt P08684)", "sequence (P08684 whole entry)": "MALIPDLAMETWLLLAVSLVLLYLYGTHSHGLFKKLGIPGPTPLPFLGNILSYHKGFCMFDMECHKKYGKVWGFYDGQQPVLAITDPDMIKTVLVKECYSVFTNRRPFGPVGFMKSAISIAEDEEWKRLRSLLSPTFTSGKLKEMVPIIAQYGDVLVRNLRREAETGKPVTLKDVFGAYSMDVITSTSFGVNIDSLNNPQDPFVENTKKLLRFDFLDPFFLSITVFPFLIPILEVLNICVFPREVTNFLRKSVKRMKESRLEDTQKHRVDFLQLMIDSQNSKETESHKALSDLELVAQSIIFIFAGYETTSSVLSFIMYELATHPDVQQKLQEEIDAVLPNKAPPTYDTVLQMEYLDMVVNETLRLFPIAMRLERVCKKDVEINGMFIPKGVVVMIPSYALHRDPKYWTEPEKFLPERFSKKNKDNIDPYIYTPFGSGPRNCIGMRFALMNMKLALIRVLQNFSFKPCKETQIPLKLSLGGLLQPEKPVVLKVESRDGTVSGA", "assay": "Inhibition of CYP3A4 (unknown origin)", "assay_type": "ADME", "how_it_was_run": "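High-throughput drug-drug interaction screen using human CYP450-transfected cells; IC50 determined for CYP3A4 inhibition.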"}, "HuT78": {"test_system": "HuT78", "assay": "Antiproliferative activity against human HUT78 assessed as reduction in cell viability incubated for 3 days by Cell Titer Blue assay", "assay_type": "functional, cell-based", "details": "time 3.0 day"}, "[9]": {"assay": "Clearance in mouse at […] mg/kg, iv formulated with 20 % HPBCD in water/ […]% HCl", "assay_type": "ADME, organism-based", "details": "in vivo"}, "[10]": {"assay": "Clearance in mouse at 12.5 mg/kg, iv formulated with 20 % HPBCD in water/ […]", "assay_type": "ADME, organism-based", "details": "in vivo"}, "[11]": {"assay": "Terminal half-life in mouse at […] mg/kg, iv formulated with 20 % HPBCD in water/ […]% HCl", "assay_type": "ADME, organism-based", "details": "in vivo, read-out: beta t1/2 (converted)"}, "AMO1 [12]": {"test_system": "AMO1", "assay": "Antitumor activity against human AMO1 cells xenografted in CB-17 SCID mouse assessed as tumor growth inhibition at […] mg/kg, iv administered for 5 consecutive days measured on day 4 relative to control", "assay_type": "functional", "details": "120 h, time 5 day, read-out: TGI"}, "[13]": {"biological_target": "Induced myeloid leukemia cell differentiation protein Mcl-1 (Homo sapiens) (UniProt Q07820)", "assay": "Stabilization of Mcl-1 in human HCT116 cells assessed as increase in Mcl-1 protein levels incubated for 16 hrs by western blot analysis", "assay_type": "cell-based", "details": "HCT-116, dose 0.3-10000 nM", "how_it_was_run": "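HCT116 cells were seeded at 0.25×10⁶ per 35 mm dish in RPMI 1640 with 10% decomplemented FBS, 2 mM L-glutamine and 10 mM Hepes pH 7.4, at 37 °C and 5% CO₂. After 48 h they were dosed for 16 h and lysed in Hepes/KCl/MgCl₂/EDTA/1% NP40 buffer with inhibitors. Lysate (20 μg) was immunoblotted for Mcl-1, with actin as loading control.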"}, "NCI-H929": {"test_system": "NCI-H929", "assay": "Induction of apoptosis in human H929 cells assessed as induction of PARP cleavage incubated for 6 hrs by immunodetection analysis", "assay_type": "functional, cell-based", "details": "dose 1-3000 nM", "how_it_was_run": "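H929 cells in RPMI 1640 with 10% FBS were seeded at 2 × 10⁶ cells per 35 mm dish. After 24 h they were exposed to compound for 6 h, then lysed (Hepes pH 7.4, KCl, MgCl₂, EDTA, 1% NP40). 5 μg lysate was assayed for cleaved PARP with the MSD apoptosis panel, read as RLU. Two independent biological experiments.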"}, "[14]": {"assay": "Terminal half-life in mouse at 12.5 mg/kg, iv formulated with 20 % HPBCD in water/ […]", "assay_type": "ADME, organism-based", "details": "in vivo, read-out: beta t1/2 (converted)"}, "AMO1 [15]": {"test_system": "AMO1", "assay": "Antitumor activity against human AMO1 xenografted in CB-17 SCID mouse assessed as maximum tumor growth inhibition at […] mg/kg, iv administered for 5 consecutive days measured post-last dose", "assay_type": "functional", "parameters": "scale not given: the % may be the effect or the level left", "details": "time 5 day"}, "THP-1": {"test_system": "THP-1", "assay": "Antiproliferative activity against human THP-1 assessed as reduction in cell viability incubated for 3 days by Cell Titer Blue assay", "assay_type": "functional, cell-based", "details": "time 3.0 day"}, "[16]": {"biological_target": "Induced myeloid leukemia cell differentiation protein Mcl-1 (Homo sapiens) (UniProt Q07820)", "assay": "Displacement of Bak BH3 domain from FLAG-tagged Mcl-1 (unknown origin) expressed in human Hela cells at 30 to 300 nM incubated for 2 hrs by immunoprecipitation assay", "assay_type": "cell-based", "details": "dose 30-300 nM", "how_it_was_run": "as §1"}, "SU-DHL-1": {"test_system": "SU-DHL-1", "assay": "Antiproliferative activity against human SU-DHL1 assessed as reduction in cell viability incubated for 3 days by Cell Titer Blue assay", "assay_type": "functional, cell-based", "details": "time 3.0 day"}, "[17]": {"biological_target": "Bcl-2-like protein 1 (Homo sapiens) (UniProt Q07817)", "assay": "Displacement of Bak BH3 domain from FLAG-tagged Bcl-xl (unknown origin) expressed in human Hela cells at 30 to 300 nM incubated for 2 hrs by immunoprecipitation assay", "assay_type": "cell-based", "details": "dose 30-300 nM", "how_it_was_run": "as §1"}, "OCI-AML2": {"test_system": "OCI-AML2", "assay": "Antiproliferative activity against human OCI-AML2 assessed as reduction in cell viability incubated for 3 days by Cell Titer Blue assay", "assay_type": "functional, cell-based", "details": "time 3.0 day"}, "AMO1 [18]": {"test_system": "AMO1", "assay": "Antitumor activity against human AMO1 xenografted in CB-17 SCID mouse assessed as tumor regression at 12.5 mg/kg, iv administered for 5 consecutive days and observed upto day 35 post last dose", "assay_type": "functional, organism-based", "details": "time 35.0 day", "how_it_was_run": "as §2"}},
  "note": "pIC50: −log10 of the molar value. Active and inactive are the calls of the source. The calls are words filed in the database; no cut-off is given here.",
  "data": [
    {"compound": "COc1ccccc1-c1nccc(COc2ccccc2C[C@@H](Oc2ncnc3sc(-c4ccc(F)cc4)c(-c4ccc(OCCN5CCN(C)CC5)c(Cl)c4C)c23)C(=O)O)n1", "values": [
      {"measurement": "Activity", "setting": "NOMO-1", "value": "Active"},
      {"measurement": "Activity", "setting": "HL-60", "value": "Active"},
      {"measurement": "Activity", "setting": "[1]", "value": "Active"},
      {"measurement": "Fu", "setting": "[2]", "value": 0.04, "unit": "%"},
      {"measurement": "Activity", "setting": "[3]", "value": "inactive"},
      {"measurement": "Activity", "setting": "AMO1 [4]", "value": 162.8, "unit": "%"},
      {"measurement": "Activity", "setting": "MV4-11", "value": "Active"},
      {"measurement": "Activity", "setting": "Daudi", "value": "Active"},
      {"measurement": "Activity", "setting": "AMO1 [5]", "value": "Dose-dependent effect"},
      {"measurement": "Activity", "setting": "[6]", "value": "inactive"},
      {"measurement": "inhibition in vivo at 12.5 mg/kg", "setting": "AMO1 [7]", "value": 112, "unit": "%"},
      {"measurement": "Fu", "setting": "[8]", "value": 0.05, "unit": "%"},
      {"measurement": "Activity", "setting": "MINO", "value": "Active"},
      {"measurement": "Activity", "setting": "Raji", "value": "Active"},
      {"measurement": "pIC50", "setting": "Cytochrome P450 3A4", "value": 5.74},
      {"measurement": "Activity", "setting": "HuT78", "value": "Active"},
      {"measurement": "clearance", "setting": "[9]", "value": 5.3, "unit": "mL/min/kg"},
      {"measurement": "clearance", "setting": "[10]", "value": 6, "unit": "mL/min/kg"},
      {"measurement": "half-life", "setting": "[11]", "value": 5, "unit": "h"},
      {"measurement": "inhibition in vivo at […]", "setting": "AMO1 [12]", "value": 190, "unit": "%"},
      {"measurement": "Activity", "setting": "[13]", "value": "Dose-dependent effect"},
      {"measurement": "Activity", "setting": "NCI-H929", "value": "Dose-dependent effect"},
      {"measurement": "half-life", "setting": "[14]", "value": 5, "unit": "h"},
      {"measurement": "Activity", "setting": "AMO1 [15]", "value": 115.8, "unit": "%"},
      {"measurement": "Activity", "setting": "THP-1", "value": "Active"},
      {"measurement": "Activity", "setting": "[16]", "value": "Active"},
      {"measurement": "Activity", "setting": "SU-DHL-1", "value": "Active"},
      {"measurement": "Activity", "setting": "[17]", "value": "inactive"},
      {"measurement": "Activity", "setting": "OCI-AML2", "value": "Active"},
      {"measurement": "Activity", "setting": "AMO1 [18]", "value": "Active"}
    ]}
  ]
}
